Source: ChEMBL document CHEMBL1137353, “6-(4-chlorophenyl)-3-substituted-thieno[3,2-d]pyrimidin-4(3H)-one-based melanin-concentrating hormone receptor 1 antagonist” (J Med Chem, 2006)

Legend:
[1] = biological target: Melanin-concentrating hormone receptor 1 (Homo sapiens, UniProt Q99705); assay: Antagonist activity against human MCH1 receptor stably-expressed in CHO cells by Gal4/Elk1-Luc reporter assay; type: functional, cell-based
Outline: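 Human MCHR1 antagonism read out in CHO cells carrying a Gal4/Elk1 luciferase reporter. IC50 values are averages of 2-3 experiments.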

[2] = Oral bioavailability in rat at 3 mg/kg, iv and 10 mg/kg, po; type: ADME, organism-based; conditions: in vivo
Outline: (§1)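 Rat PK. Dosed in 20% DMSO/21% Solutol in 10 mM MSA (final concentration), n = 2. IV dose 3 mg/kg, PO dose 10 mg/kg. Plasma drug levels measured by LC-MS/MS. Half-life taken from the IV dosing.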

[3] = Half life in rat at 3 mg/kg, iv; type: ADME, organism-based; set-up: dose 3 mg/kg, route intravenous; conditions: in vivo; outline: as §1
[4] = Volume of distribution in rat at 3 mg/kg, iv and 10 mg/kg, po; type: ADME, organism-based; conditions: in vivo, read-out: Vss; outline: as §1
[5] = Total clearance in rat at 3 mg/kg, iv and 10 mg/kg, po; type: ADME, organism-based; conditions: in vivo; outline: as §1
[6] = Dissociation constant, pKa of the compound; type: physicochemical
Mus musculus [7] = assay: Reduction in body weight of DIO AKR/J mouse relative to control at 1 mg/kg/day, po after 21 days; type: functional; set-up: scale not given: the % may be the effect or the level left
Outline: (§2)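 Diet-induced obese AKR/J mice on a high-fat diet (58% kcal fat). Oral dosing once daily for 21 days. Weight change expressed as percentage of pretreatment body weight for each group. Vehicle group and rimonabant (CB1 inverse agonist) used as controls. Mean ± SEM.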

Mus musculus [8] = assay: Reduction in body weight of DIO AKR/J mouse relative to control at 3 mg/kg/day, po after 21 days; type: functional; set-up: scale not given: the % may be the effect or the level left; outline: as §2
Mus musculus [9] = assay: Reduction in body weight of DIO AKR/J mouse relative to control at 10 mg/kg/day, po after 21 days; type: functional; set-up: scale not given: the % may be the effect or the level left; outline: as §2

Sequence of Melanin-concentrating hormone receptor 1 (Q99705 whole entry, the tested form may be a part): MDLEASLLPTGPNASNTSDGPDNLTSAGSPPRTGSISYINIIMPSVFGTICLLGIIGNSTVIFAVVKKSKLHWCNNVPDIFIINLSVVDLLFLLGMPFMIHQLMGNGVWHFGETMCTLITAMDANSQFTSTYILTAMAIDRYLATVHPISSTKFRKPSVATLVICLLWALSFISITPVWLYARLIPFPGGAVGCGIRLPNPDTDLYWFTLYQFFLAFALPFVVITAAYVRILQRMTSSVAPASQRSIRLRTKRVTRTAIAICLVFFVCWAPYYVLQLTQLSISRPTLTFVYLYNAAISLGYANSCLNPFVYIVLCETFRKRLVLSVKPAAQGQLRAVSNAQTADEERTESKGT

O=c1c2sc(-c3ccc(Cl)cc3)cc2ncn1-c1ccc2c(c1)CCC(CN1CCCCC1)C2 (stereo not given)
IC50 [1]: 3.1 nM

O=c1c2sc(-c3ccc(Cl)cc3)cc2ncn1-c1ccc2cc(CN3CCCCC3)ccc2c1
IC50 [1]: 0.39 nM

O=C(NCCCN1CCCC1)c1ccc2cc(-n3cnc4cc(-c5ccc(Cl)cc5)sc4c3=O)ccc2c1
IC50 [1]: 1410 nM

CN(C)CC1CCc2cc(-n3cnc4cc(-c5ccc(Cl)cc5)sc4c3=O)ccc2C1 (stereo not given)
IC50 [1]: 1.1 nM

O=c1c2sc(-c3ccc(Cl)cc3)cc2ncn1-c1ccc2c(c1)CCC(CN1CCCC1)C2 (stereo not given)
IC50 [1]: 1.3 nM

CN(C)Cc1cc2cc(-n3cnc4cc(-c5ccc(Cl)cc5)sc4c3=O)ccc2s1
IC50 [1]: 1.3 nM

O=C(NCCN1CCCC1)c1ccc2cc(-n3cnc4cc(-c5ccc(Cl)cc5)sc4c3=O)ccc2c1
IC50 [1]: 5 nM

O=C(c1ccc2cc(-n3cnc4cc(-c5ccc(Cl)cc5)sc4c3=O)ccc2c1)N1CCCC1
IC50 [1]: > 10000 nM

O=c1c2sc(-c3ccc(Cl)cc3)cc2ncn1-c1ccc2oc(CN3CCCC3)cc2c1
bioavailability [2]: 21% | half-life [3]: 1.6 h | Vd [4]: 8.5 L/kg | clearance [5]: 115 mL/min/kg | IC50 [1]: 1.1 nM

O=c1c2sc(-c3ccc(Cl)cc3)cc2ncn1-c1ccc2cc(CO)ccc2c1
IC50 [1]: 31.6 nM

O=c1c2sc(-c3ccc(Cl)cc3)cc2ncn1-c1ccc2sc(CN3CCC(c4ccccc4)CC3)cc2c1
pKa [6]: 7.91 | bioavailability [2]: 27.9% | half-life [3]: 5.9 h | Vd [4]: 0.6 L/kg | clearance [5]: 2.9 mL/min/kg | IC50 [1]: 5.7 nM

O=c1c2sc(-c3ccc(Cl)cc3)cc2ncn1-c1ccc2ccccc2c1
IC50 [1]: > 10000 nM

COC[C@H]1CCCN1Cc1cc2cc(-n3cnc4cc(-c5ccc(Cl)cc5)sc4c3=O)ccc2n1C
IC50 [1]: 1.4 nM

Cn1c(CN2CCCC2)cc2cc(-n3cnc4cc(-c5ccc(Cl)cc5)sc4c3=O)ccc21
IC50 [1]: 1.1 nM

O=c1c2sc(-c3ccc(Cl)cc3)cc2ncn1-c1ccc2c(c1)CCC(CN1CCCCC1)=C2
IC50 [1]: 0.75 nM

O=c1c2sc(-c3ccc(Cl)cc3)cc2ncn1-c1ccc2sc(CN3CC[C@@H](O)C3)cc2c1
bioavailability [2]: 36.1% | half-life [3]: 2.1 h | Vd [4]: 3.6 L/kg | clearance [5]: 30.8 mL/min/kg | IC50 [1]: 2.5 nM

O=c1c2sc(-c3ccc(Cl)cc3)cc2ncn1-c1ccc2sc(CN3CCCC3)cc2c1
IC50 [1]: 0.91 nM

COC[C@H]1CCCN1Cc1cc2cc(-n3cnc4cc(-c5ccc(Cl)cc5)sc4c3=O)ccc2o1
IC50 [1]: 9.5 nM

O=c1c2sc(-c3ccc(Cl)cc3)cc2ncn1-c1ccc2sc(CN3CCN(c4ccccc4)CC3)cc2c1
IC50 [1]: 29 nM

O=c1c2sc(-c3ccc(Cl)cc3)cc2ncn1-c1ccc2c(c1)CCC(CN1CCCC1)=C2
bioavailability [2]: 57% | half-life [3]: 11 h | Vd [4]: 15.7 L/kg | clearance [5]: 21.2 mL/min/kg | IC50 [1]: 0.87 nM

O=c1c2sc(-c3ccc(Cl)cc3)cc2ncn1-c1ccc2sc(CN3CCOCC3)cc2c1
IC50 [1]: 38 nM

CN(C)CC1=Cc2ccc(-n3cnc4cc(-c5ccc(Cl)cc5)sc4c3=O)cc2CC1
bioavailability [2]: 67% | half-life [3]: 3 h | Vd [4]: 16 L/kg | clearance [5]: 80 mL/min/kg | IC50 [1]: 2.7 nM

O=C(O)c1ccc2cc(-n3cnc4cc(-c5ccc(Cl)cc5)sc4c3=O)ccc2c1
IC50 [1]: > 10000 nM

CN1CCN(Cc2cc3cc(-n4cnc5cc(-c6ccc(Cl)cc6)sc5c4=O)ccc3s2)CC1
bioavailability [2]: 66% | half-life [3]: 9.1 h | Vd [4]: 20.4 L/kg | clearance [5]: 39 mL/min/kg | Activity (Mus musculus [7]): 1.1% | Activity (Mus musculus [8]): 3.2% | Activity (Mus musculus [9]): 11.8% | IC50 [1]: 5.7 nM

O=c1c2sc(-c3ccc(Cl)cc3)cc2ncn1-c1ccc2sc(CN3CCCCC3)cc2c1
pKa [6]: 8.29 | IC50 [1]: 2 nM

Cc1c(C(=O)NN2CCCCC2)nn(-c2ccc(Cl)cc2Cl)c1-c1ccc(Cl)cc1 [RIMONABANT]
Activity (Mus musculus [9]): 8.4%
